Values joined by “and” are separate entries in the source; they are usually repeats but may differ in a detail not shown here. Equal entries are not always repeated.
How the values were obtained:
Format in all cases: functional
[1] = organism: Mus musculus; assay: Antagonistic activity against tetrabenazine-induced ptosis in mice.
In short: (§1)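 Mice dosed intraperitoneally; the result is reported as the ED50 in μmol/kg with a range in parentheses. Test compounds are racemates of >95% isomeric purity by TLC.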

[2] = molecular target: Norepinephrine transporter (Rattus norvegicus, UniProt Q9WTR4); assay: Inhibition of noradrenaline uptake in rat synaptosomal fraction
Chain of Norepinephrine transporter (Q9WTR4 whole entry): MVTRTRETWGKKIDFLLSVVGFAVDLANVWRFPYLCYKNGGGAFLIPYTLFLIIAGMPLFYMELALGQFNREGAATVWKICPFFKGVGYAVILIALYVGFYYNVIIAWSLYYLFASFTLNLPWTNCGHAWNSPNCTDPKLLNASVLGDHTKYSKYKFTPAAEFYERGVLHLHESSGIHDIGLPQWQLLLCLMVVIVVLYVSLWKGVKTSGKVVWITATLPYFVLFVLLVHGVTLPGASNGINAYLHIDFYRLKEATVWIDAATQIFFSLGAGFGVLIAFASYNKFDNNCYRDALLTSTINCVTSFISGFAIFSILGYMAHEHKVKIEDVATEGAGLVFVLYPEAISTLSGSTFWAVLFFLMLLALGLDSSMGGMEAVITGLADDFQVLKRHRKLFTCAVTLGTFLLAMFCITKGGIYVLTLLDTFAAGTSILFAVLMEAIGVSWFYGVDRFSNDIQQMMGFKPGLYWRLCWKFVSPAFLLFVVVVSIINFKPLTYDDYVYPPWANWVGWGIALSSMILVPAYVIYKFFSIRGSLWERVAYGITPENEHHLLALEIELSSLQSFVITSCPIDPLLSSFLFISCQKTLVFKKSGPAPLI
In short: (§2)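 Synaptosomal uptake of DA, NE or 5-HT measured. The IC50 is in nM and is the mean of at least two determinations, each using five test concentrations in triplicate.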

[3] = molecular target: Sodium-dependent serotonin transporter (Rattus norvegicus, UniProt P31652); assay: Inhibition of 5-HT uptake in rat synaptosomal fraction; in short: as §2
Chain of Sodium-dependent serotonin transporter (P31652 whole entry): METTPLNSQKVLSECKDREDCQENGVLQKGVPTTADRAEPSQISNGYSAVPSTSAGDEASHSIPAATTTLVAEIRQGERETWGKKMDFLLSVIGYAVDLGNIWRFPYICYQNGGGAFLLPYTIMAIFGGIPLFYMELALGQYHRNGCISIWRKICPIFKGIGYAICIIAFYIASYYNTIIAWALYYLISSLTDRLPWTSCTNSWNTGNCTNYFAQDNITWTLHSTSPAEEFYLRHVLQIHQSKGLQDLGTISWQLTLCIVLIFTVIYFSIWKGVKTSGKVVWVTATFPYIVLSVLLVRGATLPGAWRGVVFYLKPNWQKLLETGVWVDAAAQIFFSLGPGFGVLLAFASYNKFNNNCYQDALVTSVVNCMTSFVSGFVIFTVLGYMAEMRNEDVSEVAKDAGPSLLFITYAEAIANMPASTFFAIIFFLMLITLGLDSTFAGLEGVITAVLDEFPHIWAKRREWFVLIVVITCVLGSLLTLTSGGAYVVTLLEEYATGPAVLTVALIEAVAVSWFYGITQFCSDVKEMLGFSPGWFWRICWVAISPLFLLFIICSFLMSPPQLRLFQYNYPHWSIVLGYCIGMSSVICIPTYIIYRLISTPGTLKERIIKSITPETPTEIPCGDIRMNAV

[4] = molecular target: Sodium-dependent dopamine transporter (Rattus norvegicus, UniProt P23977); assay: Inhibition of dopamine uptake in rat synaptosomal fraction
Chain of Sodium-dependent dopamine transporter (P23977 whole entry): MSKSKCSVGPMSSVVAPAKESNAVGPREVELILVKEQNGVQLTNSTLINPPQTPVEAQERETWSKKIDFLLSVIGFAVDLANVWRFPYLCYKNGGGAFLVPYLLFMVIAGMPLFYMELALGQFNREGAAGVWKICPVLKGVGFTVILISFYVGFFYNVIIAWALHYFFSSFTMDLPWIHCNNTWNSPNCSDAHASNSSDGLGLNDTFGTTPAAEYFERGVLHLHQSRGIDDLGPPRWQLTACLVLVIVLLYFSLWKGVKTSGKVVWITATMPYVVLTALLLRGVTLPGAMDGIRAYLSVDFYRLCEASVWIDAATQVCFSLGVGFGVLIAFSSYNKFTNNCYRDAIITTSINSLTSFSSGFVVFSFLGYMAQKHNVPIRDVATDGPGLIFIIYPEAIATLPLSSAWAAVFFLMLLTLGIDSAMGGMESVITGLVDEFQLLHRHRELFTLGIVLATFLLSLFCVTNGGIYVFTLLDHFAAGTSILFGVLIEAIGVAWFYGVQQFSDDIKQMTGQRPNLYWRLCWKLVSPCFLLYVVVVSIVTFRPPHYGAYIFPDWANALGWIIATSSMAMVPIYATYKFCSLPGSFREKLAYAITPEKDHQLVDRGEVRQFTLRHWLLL

[5] = organism: Mus musculus; assay: Antagonistic activity against 5-HTP induced potentiation in mice; in short: as §1

Row | Compound | ED50 [5] | also measured
1 | CN(C)C1CC(c2ccc(F)cc2)c2ccc(F)cc21 (configuration not stated) [listing 1 of 2 here] | – | ED50 [1]: >147 µmol/kg; IC50 [2]: 90 nM
2 | CN(C)C1CC(c2ccc(Cl)c(Cl)c2)c2ccccc21 (configuration not stated) [listing 1 of 2 here] | – | IC50 [3]: 0.64 nM; IC50 [2]: 24 nM; IC50 [4]: 28 nM
3 | Clc1ccc(C2CC(NCCc3ccccc3)c3ccccc32)cc1Cl (configuration not stated) [listing 1 of 2 here] | – | ED50 [1]: >85 µmol/kg
4 | Cl.Clc1ccc(C2CC(NCCc3ccccc3)c3ccccc32)cc1Cl (configuration not stated) | – | ED50 [1]: 33 µmol/kg
5 | CN(C)C1CC(c2ccc(Cl)c(Cl)c2)c2ccccc21.Cl (configuration not stated) | – | IC50 [2]: 2.4 nM
6 | CN(C)C1CC(c2ccc(Cl)c(Cl)c2)c2ccccc21 (configuration not stated) [listing 2 of 2 here] | 5 µmol/kg and 10 µmol/kg | –
7 | CN(C)C1CC(c2ccc(F)c(F)c2)c2ccccc21 (configuration not stated) | 73 µmol/kg and 42 µmol/kg | –
8 | CN(C)C1CC(c2ccc(F)cc2)c2ccc(F)cc21 (configuration not stated) [listing 2 of 2 here] | > 29 µmol/kg and 21 µmol/kg | –
9 | CN1Cc2c(N)cccc2C(c2ccccc2)C1 (configuration not stated) | > 56 µmol/kg | –
10 | CNC1CC(c2ccc(Cl)cc2)c2ccccc21 (configuration not stated) | 34 µmol/kg and 22 µmol/kg | –
11 | Clc1ccc(C2CC(NCCc3ccccc3)c3ccccc32)cc1Cl (configuration not stated) [listing 2 of 2 here] | > 85 µmol/kg and 142 µmol/kg | –
12 | CN1CCN(C2CC(c3ccc(Cl)c(Cl)c3)c3ccccc32)CC1 (single isomer, unassigned; (+)-101) [listing 1 of 2 here] | – | ED50 [1]: >91 µmol/kg; IC50 [4]: 340 nM
13 | CN1CCN(C2CC(c3ccc(Cl)c(Cl)c3)c3ccccc32)CC1 (single isomer, unassigned; (+)-101) [listing 2 of 2 here] | > 91 µmol/kg | –
14 | CN1CCN(C2CC(c3ccc(Cl)c(Cl)c3)c3ccccc32)CC1 (single isomer, unassigned; (+)-102) [listing 1 of 2 here] | – | IC50 [4]: 1700 nM
15 | CN1CCN(C2CC(c3ccc(Cl)c(Cl)c3)c3ccccc32)CC1 (single isomer, unassigned; (+)-102) [listing 2 of 2 here] | > 89 µmol/kg | –
16 | CN1CCN(C2CC(c3ccc(Cl)c(Cl)c3)c3ccccc32)CC1 (single isomer, unassigned; (-)) | > 92 µmol/kg | –
17 | CN(C)C1CC(c2ccccc2)c2ccccc21 (stereo in doubt; 31) | > 35 µmol/kg | –
18 | CNC1CC(c2ccc(F)cc2)c2ccccc21.Cl (stereo in doubt; 32) | – | IC50 [3]: 76 nM; ED50 [1]: 19 µmol/kg; IC50 [2]: 2.9 nM
19 | CNC1CC(c2ccc(F)cc2)c2ccccc21 (stereo in doubt; 32) | > 144 µmol/kg | –
20 | CN(C)C1CC(c2ccc(F)cc2)c2ccccc21 (stereo in doubt; 33) | 45 µmol/kg | –
21 | CN(C)C1CC(c2ccc(Cl)cc2)c2ccccc21 (stereo in doubt; 35) | 48 µmol/kg | –

Row | Compound | ED50 [5] | also measured
22 | CNC1CC(c2ccc(Br)cc2)c2ccccc21 (stereo in doubt; 36) | 8.8 µmol/kg | –
23 | CN(C)C1CC(c2ccc(Br)cc2)c2ccccc21 (stereo in doubt; 37) | 8.4 µmol/kg | –
24 | CNC1CC(c2cccc(Cl)c2)c2ccccc21 (stereo in doubt; 39) | 92 µmol/kg | –
25 | CN(C)C1CC(c2cccc(Cl)c2)c2ccccc21 (stereo in doubt; 40) | 43 µmol/kg | –
26 | CNC1CC(c2ccc(F)c(F)c2)c2ccccc21 (stereo in doubt; 41) | 22 µmol/kg | –
27 | CNC1CC(c2ccc(F)c(Cl)c2)c2ccccc21.Cl (stereo in doubt; 43) | – | ED50 [1]: 12 µmol/kg
28 | CNC1CC(c2ccc(F)c(Cl)c2)c2ccccc21 (stereo in doubt; 43) | 47 µmol/kg | –
29 | CN(C)C1CC(c2ccc(F)c(Cl)c2)c2ccccc21.Cl (stereo in doubt; 44) | – | ED50 [1]: 4.5 µmol/kg
30 | CN(C)C1CC(c2ccc(F)c(Cl)c2)c2ccccc21 (stereo in doubt; 44) | 37 µmol/kg | –
31 | CNC1CC(c2ccc(Cl)cc2Cl)c2ccccc21 (stereo in doubt; 48) | 67 µmol/kg | –
32 | CN(C)C1CC(c2ccc(Cl)cc2Cl)c2ccccc21 (stereo in doubt; 49) | 19 µmol/kg | –
33 | CNC1CC(c2ccc(Cl)c(Cl)c2)c2ccc(F)cc21 (stereo in doubt; 50) | 27 µmol/kg | –
34 | CN(C)C1CC(c2ccc(Cl)c(Cl)c2)c2ccc(F)cc21 (stereo in doubt; 51) | 20 µmol/kg | –
35 | CNC1CC(c2ccc(Cl)c(Cl)c2)c2ccc(O)cc21 (stereo in doubt; 54) | > 128 µmol/kg | –
36 | CN(C)C1CC(c2ccc(F)cc2)c2ccc(C(F)(F)F)cc21 (stereo in doubt; 57) | 123 µmol/kg | –
37 | CN(C)C1CC(c2ccccc2)c2ccccc21.Cl (stereo in doubt; 59) | – | ED50 [1]: >143 µmol/kg; IC50 [2]: 41 nM
38 | CN(C)C1CC(c2ccccc2)c2ccccc21 (stereo in doubt; 59) | > 36 µmol/kg | –
39 | CNC1CC(c2ccc(F)cc2)c2ccccc21.Cl (stereo in doubt; 60) | – | IC50 [3]: 21 nM; ED50 [1]: 79 µmol/kg; IC50 [2]: 120 nM
40 | CNC1CC(c2ccc(F)cc2)c2ccccc21 (stereo in doubt; 60) | 72 µmol/kg | –
41 | CN(C)C1CC(c2ccc(F)cc2)c2ccccc21.Cl (stereo in doubt; 61) | – | IC50 [3]: 6.2 nM; ED50 [1]: 24 µmol/kg; IC50 [2]: 24 nM
42 | CN(C)C1CC(c2ccc(F)cc2)c2ccccc21 (stereo in doubt; 61) | 25 µmol/kg | –

Row | Compound | ED50 [5] | also measured
43 | CN(C)C1CC(c2ccc(Cl)cc2)c2ccccc21 (stereo in doubt; 63) | 14 µmol/kg | –
44 | CNC1CC(c2ccc(Br)cc2)c2ccccc21 (stereo in doubt; 64) | 6.6 µmol/kg | –
45 | CN(C)C1CC(c2ccc(Br)cc2)c2ccccc21 (stereo in doubt; 65) | 12 µmol/kg | –
46 | CNC1CC(c2cccc(Cl)c2)c2ccccc21 (stereo in doubt; 66) | 124 µmol/kg | –
47 | CN(C)C1CC(c2cccc(Cl)c2)c2ccccc21 (stereo in doubt; 67) | 78 µmol/kg | –
48 | CNC1CC(c2ccc(F)c(F)c2)c2ccccc21 (stereo in doubt; 68) | 63 µmol/kg | –
49 | CNC1CC(c2ccc(F)c(Cl)c2)c2ccccc21.Cl (stereo in doubt; 70) | – | ED50 [1]: 32 µmol/kg
50 | CNC1CC(c2ccc(F)c(Cl)c2)c2ccccc21 (stereo in doubt; 70) | 30 µmol/kg | –
51 | CN(C)C1CC(c2ccc(F)c(Cl)c2)c2ccccc21.Cl (stereo in doubt; 71) | – | ED50 [1]: 13 µmol/kg
52 | CN(C)C1CC(c2ccc(F)c(Cl)c2)c2ccccc21 (stereo in doubt; 71) | 51 µmol/kg | –
53 | CNC1CC(c2ccc(Cl)cc2Cl)c2ccccc21 (stereo in doubt; 74) | 71 µmol/kg | –
54 | CN(C)C1CC(c2ccc(Cl)cc2Cl)c2ccccc21 (stereo in doubt; 75) [listing 1 of 2 here] | – | ED50 ([1]; Mus musculus, read-out: ED50): 23 µmol/kg; IC50 [2]: 34 nM
55 | CN(C)C1CC(c2ccc(Cl)cc2Cl)c2ccccc21 (stereo in doubt; 75) [listing 2 of 2 here] | 19 µmol/kg | –
56 | CNC1CC(c2ccc(Cl)c(Cl)c2)c2ccc(F)cc21 (stereo in doubt; 76) | 15 µmol/kg | –
57 | CN(C)C1CC(c2ccc(Cl)c(Cl)c2)c2ccc(F)cc21 (stereo in doubt; 77) [listing 1 of 2 here] | – | IC50 [3]: 2.5 nM; IC50 [2]: 3.7 nM; IC50 [4]: 31 nM
58 | CN(C)C1CC(c2ccc(Cl)c(Cl)c2)c2ccc(F)cc21 (stereo in doubt; 77) [listing 2 of 2 here] | 29 µmol/kg | –
59 | CN(C)C1CC(c2ccc(F)cc2)c2ccc(C(F)(F)F)cc21.Cl (stereo in doubt; 82) | – | ED50 [1]: >111 µmol/kg; IC50 [2]: 350 nM
60 | CN(C)C1CC(c2ccc(F)cc2)c2ccc(C(F)(F)F)cc21 (stereo in doubt; 82) | 101 µmol/kg | –
61 | CCNC1CC(c2ccc(Cl)c(Cl)c2)c2ccccc21.Cl (stereo in doubt; 83) | – | IC50 [3]: 2.3 nM; IC50 [2]: 0.32 nM; IC50 [4]: 1.5 nM
62 | CCNC1CC(c2ccc(Cl)c(Cl)c2)c2ccccc21 (stereo in doubt; 83) | 26 µmol/kg | –
63 | CCNC1CC(c2ccc(Cl)c(Cl)c2)c2ccccc21.Cl (stereo in doubt; 84) | – | IC50 [3]: 1.6 nM; IC50 [2]: 49 nM

Row | Compound | ED50 [5] | also measured
64 | CCNC1CC(c2ccc(Cl)c(Cl)c2)c2ccccc21 (stereo in doubt; 84) | 26 µmol/kg | –
65 | CCN(CC)C1CC(c2ccc(Cl)c(Cl)c2)c2ccccc21 (stereo in doubt; 85) | 19 µmol/kg | –
66 | CCN(CC)C1CC(c2ccc(Cl)c(Cl)c2)c2ccccc21.Cl (stereo in doubt; 86) | – | ED50 [1]: >108 µmol/kg; IC50 [2]: 13 nM
67 | CCN(CC)C1CC(c2ccc(Cl)c(Cl)c2)c2ccccc21 (stereo in doubt; 86) | 204 µmol/kg | –
68 | CCCNC1CC(c2ccc(Cl)c(Cl)c2)c2ccccc21 (stereo in doubt; 87) | 87 µmol/kg | –
69 | CCCNC1CC(c2ccc(Cl)c(Cl)c2)c2ccccc21 (stereo in doubt; 88) [listing 1 of 2 here] | – | ED50 ([1]; Mus musculus, read-out: ED50): > 112 µmol/kg
70 | CCCNC1CC(c2ccc(Cl)c(Cl)c2)c2ccccc21 (stereo in doubt; 88) [listing 2 of 2 here] | > 112 µmol/kg | –
71 | CCCN(CCC)C1CC(c2ccc(Cl)c(Cl)c2)c2ccccc21 (stereo in doubt; 89) | > 100 µmol/kg | –
72 | CCCN(CCC)C1CC(c2ccc(Cl)c(Cl)c2)c2ccccc21.Cl (stereo in doubt; 90) | – | ED50 [1]: >100 µmol/kg; IC50 [4]: 180 nM
73 | CCCN(CCC)C1CC(c2ccc(Cl)c(Cl)c2)c2ccccc21 (stereo in doubt; 90) | > 100 µmol/kg | –
74 | Clc1ccc(C2CC(NCc3ccccc3)c3ccccc32)cc1Cl (stereo in doubt; 93) | 47 µmol/kg | –
75 | Clc1ccc(C2CC(NCc3ccccc3)c3ccccc32)cc1Cl (stereo in doubt; 94) | 207 µmol/kg | –
76 | Clc1ccc(C2CC(N3CCCC3)c3ccccc32)cc1Cl (stereo in doubt; 97) [listing 1 of 2 here] | – | ED50 ([1]; Mus musculus, read-out: ED50): > 108 µmol/kg; IC50 [4]: 320 nM
77 | Clc1ccc(C2CC(N3CCCC3)c3ccccc32)cc1Cl (stereo in doubt; 97) [listing 2 of 2 here] | > 108 µmol/kg | –
78 | Clc1ccc(C2CC(N3CCCC3)c3ccccc32)cc1Cl (stereo in doubt; 98) [listing 1 of 2 here] | – | IC50 [3]: 3.1 nM; IC50 [2]: 27 nM; IC50 [4]: 32 nM
79 | Clc1ccc(C2CC(N3CCCC3)c3ccccc32)cc1Cl (stereo in doubt; 98) [listing 2 of 2 here] | 161 µmol/kg | –
80 | Clc1ccc(C2CC(N3CCCCC3)c3ccccc32)cc1Cl (stereo in doubt; 99) [listing 1 of 2 here] | – | IC50 [4]: 720 nM
81 | Clc1ccc(C2CC(N3CCCCC3)c3ccccc32)cc1Cl (stereo in doubt; 99) [listing 2 of 2 here] | > 209 µmol/kg | –
82 | Clc1ccc(C2CC(N3CCCCC3)c3ccccc32)cc1Cl (stereo in doubt; 100) | > 209 µmol/kg | –
83 | CN1CCN(C2CC(c3ccc(Cl)c(Cl)c3)c3ccccc32)CC1 (stereo in doubt; 102) | > 89 µmol/kg | –
84 | CN1CCN(C2CC(c3ccc(Cl)c(Cl)c3)c3ccccc32)CC1 (stereo in doubt; (-)-102) | > 89 µmol/kg | –

Source: ChEMBL document CHEMBL1122866, “3-Phenyl-1-indanamines. Potential antidepressant activity and potent inhibition of dopamine, norepinephrine, and serotonin uptake” (J Med Chem, 1985)
